Measurements of several laboratories.
Lines come from different studies, so protocols differ.
Kir1 channel protein: Kir1 channel protein (Aedes aegypti, UniProt L0EQS9)
PDE11A: Dual 3',5'-cyclic-AMP and -GMP phosphodiesterase 11A (PDE11A, Homo sapiens, UniProt Q9HCR9)
ABHD6: Monoacylglycerol lipase ABHD6 (ABHD6, Homo sapiens, UniProt Q9BV23)
BTK: Tyrosine-protein kinase BTK (BTK, Homo sapiens, UniProt Q06187)
MMP14: Matrix metalloproteinase-14 (MMP14, Homo sapiens, UniProt P50281)
NTSR1: Neurotensin receptor type 1 (NTSR1, Homo sapiens, UniProt P30989)

SMILES	target	test	conditions	IC50
N#Cc1ccc(N2CCN(S(=O)(=O)c3ccc(F)cc3)CC2)cc1NCc1ccncc1	Kir1 channel protein	ion current, inhibitor, patch clamp		0.0276 µM
COc1ccc(CNc2c(CO)cnc3c(C4CC4)cc(C#N)cc23)cn1	PDE11A	enzyme activity, inhibitor		> 10 µM
O=C(Oc1nsnc1N1CCc2ccccc2C1)N1CCCCC1	ABHD6	enzyme activity, inhibitor, fluorescence	lysate	0.46 µM
COc1cc2c(NC3CCN(C)CC3)nc(N3CCCN(C)CC3)nc2cc1OCCOCCN(C)C	Lysine-specific demethylase 4E (KDM4E, Homo sapiens, UniProt B2RXH2)	enzyme activity, inhibitor		> 57 µM
C=CC(=O)Nc1cc(Nc2nccc(Nc3cc(Cl)c(F)cc3C(C)(C)O)n2)c(OC)cc1N1CC[C@@H](N(C)C)C1	BTK	enzyme activity, inhibitor	with preincubation	0.213 µM
O=C(O)c1cc2ccccc2c(Cc2c(O)c(C(=O)O)cc3ccccc23)c1O	DNA polymerase eta (POLH, Homo sapiens, UniProt Q9Y253)	enzyme activity, inhibitor		79 µM
COc1ccc2c(Oc3ccc4c(C(=O)Nc5ccccc5N)cccc4c3)ccnc2c1	RAC-beta serine/threonine-protein kinase (AKT2, Homo sapiens, UniProt P31751)	enzyme activity, inhibitor		> 0.5 µM
Cn1nc(C(=O)NCc2ccc(C(=O)O)cc2)cc1-c1ccc2[nH]c(-c3ccncc3)cc2c1	MMP14	enzyme activity, inhibitor		> 20 µM
O=C(Oc1nsnc1N1CCC2CCCCC2C1)N1CCCCC1 (stereo not shown)	ABHD6	enzyme activity, inhibitor, fluorescence	lysate	0.56 µM
Cc1ccc(C(=O)Nc2ccc(Oc3cc4cnn(C)c4cc3-c3cn[nH]c3)c(F)c2)c(=O)n1-c1ccc(F)cc1	Vascular endothelial growth factor receptor 1 (FLT1, Homo sapiens, UniProt P17948)	enzyme activity, inhibitor, radiometric		0.076 µM
Cc1noc(-c2cc3cc(-c4cc(C(=O)NCc5ccc(C(=O)O)cc5)nn4C)ccc3[nH]2)n1	MMP14	enzyme activity, inhibitor		> 20 µM
NC(=O)c1cccc(-c2cccc(OC(=O)NC3CCCCC3)c2)c1	Arylacetamide deacetylase (Homo sapiens, UniProt P22760)	enzyme activity, inhibitor		0.19 µM
O=[N+]([O-])c1ccc(N2CCN(S(=O)(=O)c3ccc(F)cc3)CC2)cc1NCc1cccnc1	Kir1 channel protein	ion flux, inhibitor		0.47 µM
Cc1cnc(-c2ccc(-c3ccc(NC(=O)Nc4c(F)cc(F)cc4F)cc3F)c3c2C(=O)NC3)[nH]1	Mitogen-activated protein kinase kinase kinase 19 (MAP3K19, Homo sapiens, UniProt Q56UN5)	enzyme activity, inhibitor		0.0173 µM
N#Cc1ccc(N2CCN(S(=O)(=O)c3ccc(Cl)cc3)CC2)cc1NCc1ccncc1	Kir1 channel protein	ion flux, inhibitor		0.738 µM
CC(C)(C)c1cc(Cc2cc(C(C)(C)C)c(O)c(C(C)(C)C)c2)cc(C(C)(C)C)c1O	Sarcoplasmic/endoplasmic reticulum calcium ATPase 1 (ATP2A1, Oryctolagus cuniculus, UniProt P04191)	ATPase activity, inhibitor, absorbance	pH 7.3	17 µM
O=[N+]([O-])c1ccc(N2CCN(S(=O)(=O)c3ccc(F)cc3)CC2)cc1NCc1ccccn1	Kir1 channel protein	ion flux, inhibitor		0.8 µM
CCNC(=O)c1nc(-c2ccc3[nH]c(-c4nc(C)no4)cc3c2)c(C)[nH]1	MMP14	enzyme activity, inhibitor		> 20 µM
N#CN1C[C@H](n2nc(-c3ccc(Oc4ccc(Cl)cn4)cc3)c(C(N)=O)c2N)CCC12CC2	BTK	enzyme activity, inhibitor		0.0005 to 0.004 µM

SMILES	target	test	conditions	IC50
Cc1noc(-c2cc3cc(-c4nc(C(=O)NCc5ccncc5)[nH]c4C)ccc3[nH]2)n1	MMP14	enzyme activity, inhibitor		> 20 µM
O=C1Nc2ccc(I)cc2/C1=C/c1cc(Br)c(O)c(Br)c1	Protein-glutamine gamma-glutamyltransferase (TGM2, Homo sapiens, UniProt P21980)	enzyme activity, inhibitor		50 µM
COc1ccc(-c2nsc(NC(=O)[C@@H]3C[C@H]3C)c2C)cc1	Metabotropic glutamate receptor 8 (GRM8, Homo sapiens, UniProt O00222)	calcium signal, antagonist		> 12.5 µM
O=S(=O)(c1ccc(Cl)cc1)N1CCN(c2cccc(NCc3ccncc3)c2)CC1	Kir1 channel protein	ion flux, inhibitor		4 to 9 µM
COc1ccc(F)cc1C(=O)NCc1ccc(-c2nn([C@@H](C)C(F)(F)F)c(N)c2C(N)=O)cc1	BTK	phosphorylation in cells, inhibitor		0.0039 µM
O=C(O)CC(=O)C(=O)O	L-lactate dehydrogenase B chain (LDHB, Homo sapiens, UniProt P07195)	enzyme activity, inhibitor		1020 µM
CC1=CC(=O)C(C(C)C)=CC1=O	Cytochrome P450 2E1 (CYP2E1, Homo sapiens, UniProt P05181)	enzyme activity, inhibitor, HPLC		97 µM
Cc1noc(-c2cc3cc(-c4nc(C(=O)NCc5ccccn5)[nH]c4C)ccc3[nH]2)n1	MMP14	enzyme activity, inhibitor		> 20 µM
CCC1(c2ccc(C)cc2)C(=O)N(C(=O)OC(C)C)N1C(=O)OC(C)C (stereo not shown)	Prolyl endopeptidase (Mus musculus, UniProt Q9QUR6)	enzyme activity, inhibitor		4.5 µM
Cc1cc(O)cc(C)c1C[C@H](NC(=O)[C@@H]1CCCN1C(=O)[C@H](CCCNC(=N)N)NC(=O)[C@H](CCCNC(=N)N)N(C)C(=O)CNC(=O)[C@@H](CO)NC(=O)CNC(=O)[C@H](Cc1cn(CCNC(=O)[C@H](Cc2ccc(O)cc2)NC(=O)[C@H](CC(C)C)NC(=O)C2OC2C(=O)O)nn1)NC(=O)CN1CCN(CC(=O)O)CCN(CC(=O)O)CCN(CC(=O)O)CC1)C(=O)N[C@H](C(=O)N[C@@H](CC(C)C)C(=O)O)C(C)(C)C (mixture of isomers)	NTSR1	ligand displacement, radioligand		0.087 µM
CN1CCN(c2ccc(Nc3ncc4cc(C#N)c(=O)n(C5CCCC5)c4n3)cc2)CC1	Receptor tyrosine-protein kinase erbB-4 (ERBB4, Homo sapiens, UniProt Q15303)	enzyme activity, inhibitor		3.09 µM
CSc1ccc(/C=C2/C(C)=C(CC(=O)O)c3cc(F)ccc32)cc1	PDE11A	enzyme activity, inhibitor		> 100 µM
O=[N+]([O-])c1ccc(N2CCN(S(=O)(=O)c3ccc(F)cc3)CC2)cc1NCc1ccncc1	Kir1 channel protein	ion current, inhibitor, patch clamp		0.0497 µM
Cc1cc(O)cc(C)c1C[C@H](NC(=O)[C@@H]1CCCN1C(=O)[C@H](CCCNC(=N)N)NC(=O)[C@H](CCCNC(=N)N)N(C)C(=O)CNC(=O)[C@@H](CO)NC(=O)CNC(=O)[C@H](Cc1cn(CCNC(=O)[C@H](CCCNC(=N)N)NC(=O)[C@H](CC(C)C)NC(=O)C2OC2C(=O)O)nn1)NC(=O)CN1CCN(CC(=O)O)CCN(CC(=O)O)CCN(CC(=O)O)CC1)C(=O)N[C@H](C(=O)N[C@@H](CC(C)C)C(=O)O)C(C)(C)C (mixture of isomers)	NTSR1	ligand displacement, radioligand		0.073 µM
O=[N+]([O-])c1ccc(N2CCN(S(=O)(=O)c3ccc(Cl)cc3)CC2)cc1NCc1ccncc1	Kir1 channel protein	ion flux, inhibitor		0.75 µM
Cc1noc(-c2cc3cc(-c4nc(C(N)=O)[nH]c4C)ccc3[nH]2)n1	MMP14	enzyme activity, inhibitor		> 28 µM
O=[N+]([O-])c1ccc(N2CCN(S(=O)(=O)c3ccccc3)CC2)cc1NCc1cccnc1	Kir1 channel protein	ion flux, inhibitor		0.55 µM
CC[C@H](C)[C@H](NC(C)=O)C(=O)N[C@@H](CCC(=O)O)C(=O)N[C@H](C(=O)N[C@H](C=O)CC(=O)O)[C@@H](C)O	Caspase-8 (CASP8, Homo sapiens, UniProt Q14790)	enzyme activity, inhibitor		0.00174 µM
